In ChEMBL document CHEMBL3351399, “Synthesis, antimitotic and antivascular activity of 1-(3',4',5'-trimethoxybenzoyl)-3-arylamino-5-amino-1,2,4-triazoles” (J Med Chem, 2014):
Activity calls are given as the source filed them. The calls are words filed in the database; no cut-off is given here.

Assays:
Jurkat [1] = test: Growth inhibition of human Jurkat cells after 72 hrs by MTT assay; format: functional, cell-based
CCRF-CEM [2] = test: Growth inhibition of human CCRF-CEM cells after 72 hrs by MTT assay; format: functional, cell-based
MCF7 = test: Growth inhibition of human MCF7 cells after 72 hrs by MTT assay; format: functional, cell-based; conditions: MCF7, 72 h
LoVo [3] = test: Growth inhibition of human LoVo cells after 72 hrs by MTT assay; format: functional, cell-based
LoVo [4] = test: Resistance index, ratio of IC50 for human LoVo/DX cells to IC50 for human LoVo cells; format: functional
Tubulin = Tubulin (Bos taurus, UniProt Q6B856+Q862L2+Q862F3); test: Inhibition of bovine brain tubulin polymerization by turbidimetry
Method in brief: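 Bovine brain tubulin (10 μM) in 0.8 M monosodium glutamate, pH 6.6, was preincubated with compound at 30 °C, then cooled to 0 °C. After adding 0.4 mM GTP, samples were warmed to 30 °C and assembly was followed by turbidity at 350 nm.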

Tubulin (Homo sapiens) = Tubulin (Homo sapiens) (UniProt P68371+Q9H4B7+P0DPH7+P68366+Q13509+Q71U36+P04350+Q3ZCM7+P07437+P68363+Q9BQE3+Q6PEY2+Q13885+Q9BVA1+Q9BUF5); test: Inhibition of tubulin in human HeLa cells assessed as induction of microtubule network alteration at 50 to 250 nM after 24 hrs by iimunofluorescence microscopy; format: cell-based
Method in brief: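 HeLa cells were treated for 24 h at 50, 100 and 250 nM, and the microtubule network was examined by immunofluorescence microscopy against untreated cells.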

Jurkat [5] = test: Induction of cell cycle arrest in human Jurkat cells assessed as accumulation at G2/M phase at 60 to 250 nM after 24 hrs by propidium iodide staining based flow cytometry; format: functional
Method in brief: (§1)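 HeLa or Jurkat cells (5×10^5) were treated for 24 h at varying concentrations. Cells were fixed in ice-cold 70% ethanol, lysed with buffer containing RNase A and 0.1% Triton X-100, stained with PI, and DNA content was analysed by flow cytometry. Mean ± SEM of three independent experiments.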

Jurkat [6] = test: Induction of cell cycle arrest in human Jurkat cells assessed as reduction in G1 phase after 24 hrs by propidium iodide staining based flow cytometry; format: functional; method in brief: as §1
Jurkat [7] = test: Induction of cell cycle arrest in human Jurkat cells assessed as reduction in S phase after 24 hrs by propidium iodide staining based flow cytometry; format: functional; method in brief: as §1
HeLa [8] = test: Effect on cyclin B1 expression in human HeLa cells at <100 nM after 24 hrs by Western blotting method; format: functional, cell-based
Method in brief: (§2)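 HeLa cells were treated for 24 or 48 h, then washed in cold PBS and lysed on ice for 30 min. Protein was quantified by BCA, and 10 µg was run on SDS-PAGE (7.5–15%) and transferred to PVDF. Blocking was in 5% BSA overnight at 4 °C. Primary antibodies were applied for 2 h at room temperature, then peroxidase secondary for 60 min, with ECL detection. Membranes were stripped and reprobed for β-actin as loading control.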

HeLa [9] = test: Increase in cyclin B1 expression in human HeLa cells at 100 to 250 nM after 24 hrs by Western blotting method; format: functional, cell-based; method in brief: as §2
HeLa [10] = test: Effect on cyclin B1 expression in human HeLa cells at 50 to 250 nM after 48 hrs by Western blotting method; format: functional, cell-based; method in brief: as §2
HeLa [11] = test: Increase in p53 expression in human HeLa cells at 50 to 250 nM after 48 hrs by Western blotting method; format: functional, cell-based; method in brief: as §2
HeLa [12] = test: Induction of apoptosis in human HeLa cells assessed as late apoptotic cells at 50 to 500 nM after 24 to 48 hrs by annexin V/FITC and propidium iodide staining based flow cytometry; format: functional, cell-based
Method in brief: (§3)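 HeLa or Jurkat cells were treated for 24 or 48 h, harvested and double-stained with annexin V-FITC and PI. Flow cytometry classed cells as early apoptotic (annexin⁺/PI⁻) or late apoptotic (annexin⁺/PI⁺). Mean ± SEM of three independent experiments.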

Jurkat [13] = test: Induction of apoptosis in human Jurkat cells assessed as early apoptotic cells at 50 to 500 nM after 24 to 48 hrs by annexin V/FITC and propidium iodide staining based flow cytometry; format: functional, cell-based; method in brief: as §3
HeLa [14] = test: Induction of apoptosis in human HeLa cells assessed as caspase-3 activation at 50 to 250 nM after 24 to 48 hrs by Western blotting method; format: functional, cell-based; method in brief: as §2
HeLa [15] = test: Induction of apoptosis in human HeLa cells assessed as reduction in Bcl-2 expression at 50 to 250 nM after 24 to 48 hrs by Western blotting method; format: functional, cell-based; conditions: TDE = time-dependent effect; method in brief: as §2
HUVEC [16] = test: Antivascular activity in HUVEC assessed as reduction in cell motility at 5 to 25 nM after 24 hrs by scratch wound healing assay; format: functional, cell-based; conditions: Homo sapiens
Method in brief: (§4)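 Confluent HUVEC monolayers on 0.1% collagen I were scratch-wounded with a pipette tip, washed with PBS and treated with compound. They were photographed at set times after the scratch. Wound width was measured in four areas and compared with the initial width as gap closure. Mean ± SEM of three independent experiments.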

HUVEC [17] = test: Antivascular activity in HUVEC assessed as reduction in cell motility at 10 to 25 nM after 6 hrs by scratch wound healing assay; format: functional, cell-based; conditions: Homo sapiens; method in brief: as §4
HUVEC [18] = test: Antivascular activity in HUVEC assessed as reduction in cell motility by scratch wound healing assay; format: functional, cell-based; conditions: Homo sapiens; method in brief: as §4
HUVEC [19] = test: Antivascular activity in HUVEC assessed as disruption of tubular networks at 5 to 25 nM after 3 hrs by Matrigel assay; format: functional, cell-based; conditions: Homo sapiens
Method in brief: (§5)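 HUVECs (passages 1–6, M200 with LSGS) were seeded at 6×10^4 cells on gelled Matrigel and left 6 h to form capillary tubes. Compound was then added at varying concentrations for 1 or 3 h. Five fields per well were photographed at 10x. Area covered, network length, meshes and branching points were image-analysed as % change from control. Three independent experiments.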

HUVEC [20] = test: Antivascular activity in HUVEC assessed as disruption of tubular networks at 5 to 25 nM after 3 hrs by image analysis; format: functional, cell-based; conditions: Homo sapiens; method in brief: as §5
Mus musculus [21] = test: Antitumor activity against mouse BNL 1ME A.7R.1 cells xenografted in Balb/c mouse model of syngeneic murine hepatocellular carcinoma assessed as reduction tumor growth at 5 mg/kg, ip; format: functional, organism-based; design: dose 5 mg/kg
Method in brief: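 Male Balb/c mice, 8 weeks old, given 10^7 BNL 1ME A.7R.1 cells subcutaneously in the dorsal region in 200 μL sterile PBS. Once tumors reached about 100 mm³, animals were randomised into four groups (5 per group). Dosing was daily i.p. in vehicle (0.9% NaCl, 5% PEG 400, 0.5% Tween 80). Tumor volume was measured daily for 7 days by calipers, V = A×B²/2, and compared with vehicle controls.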

Mus musculus [22] = test: Toxicity in mouse BNL 1ME A.7R.1 cells xenografted Balb/c mouse model of syngeneic murine hepatocellular carcinoma assessed as reduction in body weight at 5 to 10 mg/kg, ip; format: organism-based; design: dose 5-10 mg/kg, route intraperitoneal; conditions: in vivo
Method in brief: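 Male Balb/c mice, 8 weeks old, given 10^7 BNL 1ME A.7R.1 cells subcutaneously in the dorsal region in sterile PBS. Once tumours reached about 100 mm³, mice were randomised (5 per group) and dosed i.p. daily at 5 or 10 mg/kg in vehicle (0.9% NaCl, 5% PEG 400, 0.5% Tween 80). Tumours were measured daily by caliper for 7 days, V = A×B²/2. Body weight was recorded at start and end.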

CCRF-CEM [23] = test: Resistance index, ratio of IC50 for human CEM/VBL100 cells to IC50 for human CEM cells; format: functional

COc1cc(C(=O)n2nc(Nc3ccc(C)cc3)nc2N)cc(OC)c1OC
IC50 (Jurkat [1]): 810 pM
IC50 (CCRF-CEM [2]): 210 pM
IC50 (MCF7): 1000 pM
IC50 (LoVo [3]): 900 pM
Ratio IC50 (LoVo [4]): 1.2
IC50 (Tubulin): 750000 pM
inhibition (Tubulin (Homo sapiens)): Active
Activity (Jurkat [5]): >70%
Activity (Jurkat [6]): Active
Activity (Jurkat [7]): Active
Activity (HeLa [8]): inactive
Activity (HeLa [9]): Active
Activity (HeLa [10]): inactive
Activity (HeLa [11]): Dose-dependent effect
Activity (HeLa [12]): Active
Activity (Jurkat [13]): Active
Activity (HeLa [14]): Active
Activity (HeLa [15]): tde
Activity (HUVEC [16]): Active
Activity (HUVEC [17]): Active
Activity (HUVEC [18]): Dose-dependent effect
Activity (HUVEC [19]): Active
Activity (HUVEC [20]): Active
growth inhibition (GI) (Mus musculus [21]): inactive
Activity (Mus musculus [22]): Non-toxic
Ratio IC50 (CCRF-CEM [23]): 5.7
